# Legend:
# B16 = experiment: Antitumor activity against mouse B16 cells after 72 hrs by Calcein AM assay; type: functional, cell-based; details: B16, 72 h
# How it was run: (§1)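 Cells grown in DMEM at 37 °C under 5% CO2. Compounds added after 12 h preincubation in 96-well plates, final 0.5-170 μM, with 0.6% final DMSO, then 72 h exposure. Viable cells stained with Calcein AM for 1 h and read at 485/538 nm. IC50 (concentration lethal to 50% of cells) taken from dose-response curves. Run in quadruplicate.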
# [1] = Cytotoxicity against mouse NIH 3T3 cells after 72 hrs by Calcein AM assay; type: cell-based; details: NIH3T3, 72 h; how it was run: as §1
# Amaranthus [2] = experiment: Cytokinin activity in Amaranthus cotyledons assessed as dark induction of betacyanin synthesis at 0.1 mmol/L relative to 6-Benzylaminopurine; type: functional
# How it was run: (§2)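 Dark induction of betacyanin in excised Amaranthus cotyledons. DMSO stock brought to 10^-3 M in water, diluted into assay medium (DMSO ≤0.2%). Tested over 10^-4 to 10^-8 M, five replicates per concentration, assay repeated at least three times. Response at the optimal concentration expressed relative to BAP at its optimum (set to 100).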
# Triticum aestivum = experiment: Cytokinin activity in wheat assessed as retention of chlorophyll in excised wheat leaves at 0.1 mmol/L relative to 6-Benzylaminopurine by senescence assay; type: functional
# How it was run: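 Senescence assay measuring chlorophyll retention in excised wheat leaves. DMSO stocks brought to 10^-3 M with water, then diluted in assay medium to a final DMSO of at most 0.2%. Concentrations 10^-4 to 10^-8 M, quintuplicate, repeated at least three times. Response at the optimal concentration normalised to BAP optimum = 100.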
# Nicotiana tabacum [3] = experiment: Cytokinin activity in tobacco assessed as stimulation of callus growth at 1 umol/L relative to 6-Benzylaminopurine; type: functional
# How it was run: (§3)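 Stimulation of tobacco callus growth. Compounds dissolved in DMSO, brought to 10^-3 M in water and diluted into medium (DMSO ≤0.2%). Range 10^-4 to 10^-8 M, five replicates per concentration, at least three independent repeats. Activity at the optimal concentration given relative to BAP's optimal response, taken as 100.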
# [4] = target: T1, Histidine kinase 3 (Arabidopsis thaliana) (UniProt Q9C5U1); experiment: Activation of Arabidopsis thaliana AHK3 cytokinin receptor relative to trans-zeatin; parameters: concentration or dose not given beside the values
# T1 sequence (whole entry): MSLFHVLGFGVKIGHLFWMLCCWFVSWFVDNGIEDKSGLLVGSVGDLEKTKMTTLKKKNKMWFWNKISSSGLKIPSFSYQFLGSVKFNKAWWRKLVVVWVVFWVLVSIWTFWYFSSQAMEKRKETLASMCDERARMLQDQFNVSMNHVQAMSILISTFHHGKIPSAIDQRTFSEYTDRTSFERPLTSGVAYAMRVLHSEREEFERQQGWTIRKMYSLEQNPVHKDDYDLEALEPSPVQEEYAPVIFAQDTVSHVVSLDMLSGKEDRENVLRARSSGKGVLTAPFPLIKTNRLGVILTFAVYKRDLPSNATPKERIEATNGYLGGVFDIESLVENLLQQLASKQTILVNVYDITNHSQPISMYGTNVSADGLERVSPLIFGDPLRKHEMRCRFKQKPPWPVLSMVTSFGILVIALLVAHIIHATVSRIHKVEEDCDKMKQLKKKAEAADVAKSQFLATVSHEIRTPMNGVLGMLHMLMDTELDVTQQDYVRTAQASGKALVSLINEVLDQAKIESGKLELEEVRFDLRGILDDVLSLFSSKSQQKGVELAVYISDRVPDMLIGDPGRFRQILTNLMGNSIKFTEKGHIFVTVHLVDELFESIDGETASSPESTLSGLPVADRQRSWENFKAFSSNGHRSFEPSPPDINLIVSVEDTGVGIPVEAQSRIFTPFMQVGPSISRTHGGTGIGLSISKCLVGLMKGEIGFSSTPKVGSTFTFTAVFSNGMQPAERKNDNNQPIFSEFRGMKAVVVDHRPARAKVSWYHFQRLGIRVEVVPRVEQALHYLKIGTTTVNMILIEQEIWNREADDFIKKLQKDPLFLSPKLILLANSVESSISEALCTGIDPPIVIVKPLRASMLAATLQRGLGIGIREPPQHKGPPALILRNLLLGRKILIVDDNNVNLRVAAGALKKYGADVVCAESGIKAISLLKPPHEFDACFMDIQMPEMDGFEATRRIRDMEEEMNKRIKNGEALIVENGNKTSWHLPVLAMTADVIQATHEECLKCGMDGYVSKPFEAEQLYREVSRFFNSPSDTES
# How it was run: (§4)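 E. coli KMI001 carrying pSTV28-AHK3 or pIN-III-AHK4, precultured overnight at 25 °C in M9 + 0.1% casamino acids to OD600 ~1. Diluted 1:600, compound or solvent added, then incubated at 25 °C for 28 h (AHK3) or 17 h (CRE1/AHK4). Supernatant incubated with 4-methylumbelliferyl β-D-galactoside for 1 h at 37 °C and stopped with Na2CO3. Fluorescence read at 365/460 nm. β-galactosidase expressed as nmol 4-MU × OD600⁻¹ × h⁻¹.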
# [5] = target: Histidine kinase 4 (Arabidopsis thaliana) (UniProt Q9C5U0); experiment: Activation of Arabidopsis thaliana CRE1/AHK4 cytokinin receptor relative to trans-zeatin; parameters: concentration or dose not given beside the values; how it was run: as §4
# Sequence of Histidine kinase 4 (Arabidopsis thaliana) (Q9C5U0 whole entry): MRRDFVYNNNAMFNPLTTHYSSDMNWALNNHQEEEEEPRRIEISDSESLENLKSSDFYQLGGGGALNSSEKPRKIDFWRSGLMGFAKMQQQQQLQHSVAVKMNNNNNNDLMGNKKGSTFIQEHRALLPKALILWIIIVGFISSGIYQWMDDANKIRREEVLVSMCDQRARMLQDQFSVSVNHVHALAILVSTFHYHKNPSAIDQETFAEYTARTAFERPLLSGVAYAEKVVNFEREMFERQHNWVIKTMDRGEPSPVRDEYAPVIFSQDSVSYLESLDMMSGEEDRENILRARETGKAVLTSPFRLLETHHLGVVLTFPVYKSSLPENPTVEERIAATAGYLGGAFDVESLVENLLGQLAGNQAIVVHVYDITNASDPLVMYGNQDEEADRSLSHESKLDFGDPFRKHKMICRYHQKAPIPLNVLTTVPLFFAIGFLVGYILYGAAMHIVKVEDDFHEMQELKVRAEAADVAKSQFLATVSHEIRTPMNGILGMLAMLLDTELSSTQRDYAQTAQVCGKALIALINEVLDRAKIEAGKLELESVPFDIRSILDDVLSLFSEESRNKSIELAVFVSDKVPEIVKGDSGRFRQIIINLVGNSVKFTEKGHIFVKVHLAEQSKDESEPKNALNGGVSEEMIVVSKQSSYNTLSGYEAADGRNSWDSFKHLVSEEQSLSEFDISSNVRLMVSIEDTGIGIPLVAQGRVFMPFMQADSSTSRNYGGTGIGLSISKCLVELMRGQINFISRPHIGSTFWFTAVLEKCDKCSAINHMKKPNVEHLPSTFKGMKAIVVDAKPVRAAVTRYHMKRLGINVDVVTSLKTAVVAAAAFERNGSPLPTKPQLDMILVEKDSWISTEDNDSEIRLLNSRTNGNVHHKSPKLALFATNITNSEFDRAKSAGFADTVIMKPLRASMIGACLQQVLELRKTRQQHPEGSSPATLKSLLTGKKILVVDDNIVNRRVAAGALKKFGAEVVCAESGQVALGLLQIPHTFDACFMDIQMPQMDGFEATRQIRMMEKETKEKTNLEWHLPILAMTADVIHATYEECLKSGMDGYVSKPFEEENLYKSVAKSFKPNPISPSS
# HOS = experiment: Antitumor activity against human HOS cells after 72 hrs by Calcein AM assay; type: functional, cell-based; how it was run: as §1
# K562 = experiment: Antitumor activity against human K562 cells after 72 hrs by Calcein AM assay; type: functional, cell-based; details: K562, 72 h; how it was run: as §1
# [6] = Antitumor activity against human MCF cells after 72 hrs by Calcein AM assay; type: functional, cell-based; how it was run: as §1
# CCRF-CEM = experiment: Antitumor activity against human CEM cells after 72 hrs by Calcein AM assay; type: functional, cell-based; how it was run: as §1
# HL-60 = experiment: Antitumor activity against human HL60 cells after 72 hrs by Calcein AM assay; type: functional, cell-based; details: HL-60, 72 h; how it was run: as §1
# Nicotiana tabacum [7] = experiment: Cytokinin activity in tobacco assessed as stimulation of callus growth at 0.01 mmol/L relative to 6-Benzylaminopurine; type: functional; how it was run: as §3
# G-361 = experiment: Antitumor activity against human G361 cells after 72 hrs by Calcein AM assay; type: functional, cell-based; details: G-361, 72 h; how it was run: as §1
# Amaranthus [8] = experiment: Cytokinin activity in Amaranthus cotyledons assessed as dark induction of betacyanin synthesis at 0.01 mmol/L relative to 6-Benzylaminopurine; type: functional; how it was run: as §2
SMILES,IC50 (B16),Activity [4],Activity [5],IC50 (HOS),IC50 (K562),IC50 [6],IC50 (CCRF-CEM),IC50 (HL-60),IC50 (G-361),IC50 [1],Activity (Amaranthus [2]),Activity (Triticum aestivum),Activity (Nicotiana tabacum [3]),Activity (Nicotiana tabacum [7]),Activity (Amaranthus [8])
OC[C@H]1O[C@@H](n2cnc3c(NCc4cc(F)c(F)cc4F)ncnc32)[C@H](O)[C@@H]1O,–,–,–,–,–,–,–,–,–,–,120%,99%,–,95%,–
OC[C@H]1O[C@@H](n2cnc3c(NCc4cccc(Br)c4)ncnc32)[C@H](O)[C@@H]1O,> 167 µM,–,–,> 167 µM,19.7 µM,> 167 µM,5 µM,8 µM,> 167 µM,> 167 µM,151%,89%,–,82%,–
Cc1cccc(CNc2ncnc3c2ncn3[C@@H]2O[C@H](CO)[C@@H](O)[C@H]2O)c1,> 167 µM,–,–,> 167 µM,> 167 µM,> 167 µM,19.1 µM,6.4 µM,> 167 µM,> 167 µM,–,143%,90%,–,96%
OC[C@H]1O[C@@H](n2cnc3c(NCc4ccc(F)cc4Cl)ncnc32)[C@H](O)[C@@H]1O,> 167 µM,–,–,> 167 µM,15.6 µM,> 167 µM,20.9 µM,9 µM,> 167 µM,> 167 µM,115%,165%,–,98%,–
OC[C@H]1O[C@@H](n2cnc3c(NCc4ccccc4)ncnc32)[C@H](O)[C@@H]1O [N6-BENZYLADENOSINE],> 167 µM,2.53%,0.35%,> 167 µM,5.5 µM,5.4 µM,1.4 µM,0.94 µM,> 167 µM,39 µM,–,–,–,–,–

# The next lines start with results.
IC50 (B16),Activity [4],Activity [5],IC50 (HOS),IC50 (K562),IC50 [6],IC50 (CCRF-CEM),IC50 (HL-60),IC50 (G-361),SMILES,IC50 [1],Activity (Amaranthus [2]),Activity (Triticum aestivum),Activity (Nicotiana tabacum [3]),Activity (Nicotiana tabacum [7]),Activity (Amaranthus [8])
> 167 µM,1.12%,0.14%,> 167 µM,> 167 µM,> 167 µM,7.6 µM,4.9 µM,–,COc1cccc(CNc2ncnc3c2ncn3[C@@H]2O[C@H](CO)[C@@H](O)[C@H]2O)c1,> 167 µM,98%,209%,92%,–,–
–,–,–,> 167 µM,> 167 µM,> 167 µM,> 167 µM,39 µM,–,COc1ccc(CNc2ncnc3c2ncn3[C@@H]2O[C@H](CO)[C@@H](O)[C@H]2O)c(OC)c1,–,3%,30%,–,5%,–
> 167 µM,–,–,> 167 µM,> 167 µM,> 167 µM,58.2 µM,13 µM,> 167 µM,OC[C@H]1O[C@@H](n2cnc3c(NCc4ccc(F)c(F)c4F)ncnc32)[C@H](O)[C@@H]1O,–,95%,144%,–,94%,–
–,–,–,> 167 µM,> 167 µM,> 167 µM,–,–,> 167 µM,OC[C@H]1O[C@@H](n2cnc3c(NCc4ccccc4OC(F)F)ncnc32)[C@H](O)[C@@H]1O,–,81%,180%,–,89%,–
19.5 µM,2.45%,0.22%,> 167 µM,156 µM,> 167 µM,> 167 µM,> 167 µM,115 µM,COc1ccc(CNc2ncnc3c2ncn3[C@@H]2O[C@H](CO)[C@@H](O)[C@H]2O)cc1,–,17%,65.5%,2%,–,–
167 µM,–,–,> 167 µM,5.5 µM,> 167 µM,3.4 µM,3.5 µM,> 167 µM,OC[C@H]1O[C@@H](n2cnc3c(NCc4ccc(F)c(Cl)c4)ncnc32)[C@H](O)[C@@H]1O,> 167 µM,82%,156%,87%,–,–
> 167 µM,–,–,> 167 µM,18 µM,6.9 µM,0.9 µM,15 µM,> 167 µM,Cc1cccc(CNc2ncnc3c2ncn3[C@@H]2O[C@H](CO)[C@@H](O)[C@H]2O)c1O,–,55%,–,–,5%,–
> 167 µM,–,–,> 167 µM,68.2 µM,> 167 µM,20.6 µM,47.4 µM,> 167 µM,OC[C@H]1O[C@@H](n2cnc3c(NCc4ccc(Br)cc4)ncnc32)[C@H](O)[C@@H]1O,> 167 µM,30%,76%,16%,–,–
